Runt-SMMHC FRET: inhibitors of RUNX1 Runt–CBFb-SMMHC binding, primary screen, biochemical, FRET, Cerulean-Runt, Venus-CBFb-SMMHC, uHTS; Runt-related transcription factor 1 (Homo sapiens) + Core-binding factor subunit beta …; Cerulean-Runt/Venus-CBFb-SMMHC FRET ratio 530/480, 1 h; inhibition, % at 20 µM; hit rate 0.74% among 220,000; AID 1434, 2008;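 active means mean inhibition across duplicate retests at 20 µM reaching about 50%, limit read from the data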;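 further: 0% = DMSO wells and 100% = wells with excess untagged CBFb-SMMHC; inhibitors lower the FRET ratio by blocking Runt binding to CBFb-SMMHC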
Target sequence (Q01196 whole entry, looked up): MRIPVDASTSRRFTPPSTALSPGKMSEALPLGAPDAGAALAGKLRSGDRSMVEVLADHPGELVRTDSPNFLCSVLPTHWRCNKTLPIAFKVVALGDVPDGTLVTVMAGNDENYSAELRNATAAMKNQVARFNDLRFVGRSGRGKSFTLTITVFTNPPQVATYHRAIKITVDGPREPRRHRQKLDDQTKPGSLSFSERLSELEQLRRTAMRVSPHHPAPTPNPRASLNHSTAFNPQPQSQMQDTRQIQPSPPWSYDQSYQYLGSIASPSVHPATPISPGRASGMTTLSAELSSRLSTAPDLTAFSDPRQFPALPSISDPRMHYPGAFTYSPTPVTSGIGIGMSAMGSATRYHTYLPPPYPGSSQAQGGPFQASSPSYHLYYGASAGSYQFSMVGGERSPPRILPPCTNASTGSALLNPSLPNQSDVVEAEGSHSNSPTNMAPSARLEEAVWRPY
Target sequence (Q13951 whole entry, looked up): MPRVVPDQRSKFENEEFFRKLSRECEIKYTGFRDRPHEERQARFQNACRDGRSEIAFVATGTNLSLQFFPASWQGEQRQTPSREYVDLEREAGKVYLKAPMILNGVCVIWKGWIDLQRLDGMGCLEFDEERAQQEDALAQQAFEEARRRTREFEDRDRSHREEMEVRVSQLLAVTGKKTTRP
Runt-CBFb FRET: inhibitors of RUNX1 Runt–CBFb binding, primary screen, biochemical, FRET, Cerulean-Runt, Venus-CBFb, uHTS; Runt-related transcription factor 1 (Homo sapiens) + Core-binding factor subunit beta …; Cerulean-Runt/Venus-CBFb FRET ratio 530/480, 1 h; inhibition, % at 20 µM; hit rate 0.46% among 220,000;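 active means inhibition over about 50% at 20 µM in the single-dose screen, limit read from the data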;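 further: 0% = DMSO wells and 100% = excess unlabeled CBFb competitor control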
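Assay system: Cerulean-tagged RUNX1 Runt domain (FRET donor) fusion protein / Amount: 100 nM each of Venus-CBFb and Cerulean-Runt domain / Medium: Tris buffer pH 7.5 with salts and BSA / Also added: Venus-CBFb 100 nM / Schedule: 1 h complex formation plus 1 h compound treatment, room temperature / Signal: FRET fluorescence / Read-out: loss of energy transfer signal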
Platelet DG rel: inhibitors of platelet dense granule secretion, primary screen, cell-based, MLPCN, human platelets | human platelet-rich plasma, SFLLRN dense granule ATP release, luminescence | inhibition, %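 (compounds screened at 7.5 µM in platelet-rich plasma)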 | hit rate 0.22% among 300,000;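 active means mean replicate score, as percent of positive control, at or above 50; inconclusive means mean below 50 but at least one replicate at or above 50; inactive means mean and every replicate below 50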
Rce1 inhib: yeast Rce1p protease inhibitors, primary screen, biochemical, fluorescence, cell-free homogeneous; CAAX prenyl protease 2 (Saccharomyces cerevisiae (strain ATCC 204508 / S288c)), Q03530; yeast membranes, quenched prenylated peptide cleavage fluorescence; calls only; hit rate 0.27% among 290,000; AID 2563, 2010;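 active means fall in fluorescence gain of 50% or more versus controls, with final raw signal at or below 3038400; inconclusive means same 50% fall but final raw signal above 3038400; inactive means fall in fluorescence gain under 50%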;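 further: plate controls were neutral control wells for no effect and wells lacking membranes for full effect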
RanGTP-Impb inh: inhibitors of RanGTP-importin-beta interaction, primary screen, biochemical, FRET, CFP-Ran, YFP-importin-beta, homogeneous; Ran GTPase (GTP-bound) - importin-beta complex; cell-free CFP-Ran/YFP-importin-beta FRET ratio; inhibition, % (test concentration not listed); hit rate 1.1% among 300,000; AID 2216, 2009;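 active means more than half of the replicate wells show a fall in the fluorescence ratio signal beyond about 16%, limit read from the data, passing the limit was not always enough; inconclusive means exactly half of the replicate wells pass the set limit; inactive means fewer than half of replicates pass the limit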;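 further: 0% = DMSO wells and 100% = Ran loaded with GDP instead of GTP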
* marks the source's active call; other numbers are inactive results; i = inactive; ? = inconclusive; / = no result shown; + = active, no number. Sampled rows, rich in hits. Any-hit rate of the full collection: about 1.8%.

SMILES | Runt-SMMHC FRET | Runt-CBFb FRET | Platelet DG rel | Rce1 inhib | RanGTP-Impb inh
CC(=O)c1ccc(-c2nc3c4ccccc4ccn3c2C(C)=O)o1 | 3 | 5 | 51* | i | 1
Cn1cc(/C=C(\C#N)C(=O)Nc2ncc(Cc3cccc(Cl)c3)s2)c2ccccc21 | -142 | -387 | -7 | i | -115
O=C(CN1C(=O)NC2(CCCCC2)C1=O)Oc1ccc2c(C(F)(F)F)cc(=O)oc2c1 | / | / | 1 | i | 33*
COc1ccc(OC)c2sc(NC(=O)C3=COCCO3)nc12 | 2 | 8 | 4 | i | -3
Cc1cc(C)cc(N=Cc2c(O)c3ccccc3oc2=O)c1 | 87* | 3 | 5 | i | -5
COC(=O)c1sc2ccccc2c1-n1cccc1C(=O)C(=O)Nc1ccc(Cl)cc1 | -5 | -1 | -6 | i | 3
CC(=Nc1ccc(C)cc1)c1sc2ccccc2c1O | 51 | -45 | 20 | i | 73*
CC(=O)c1c(N2CCN(Cc3ccc4c(c3)OCO4)CC2)nc(=S)n(-c2ccccc2)c1C | 1 | 6 | -7 | i | 1
Oc1c(CN2CCc3ccccc3C2)cc(Cl)c2cccnc12 | -15 | 3 | -19 | i | 23*
O=C(O)C1C2CCC(C2)C1C(=O)NCCc1cccc(Cl)c1 (stereo not given) | / | / | -1 | i | -4
COc1ccc(C2=NOC(C(=O)Nc3ccc4c(c3)OCCO4)C2)c(OC)c1 (stereo not given) | / | / | -4 | i | -9
N#Cc1c(N)n(-c2cccc(C(=O)O)c2)c2nc3ccccc3nc12 | 82* | 99* | 16 | i | ?
CC(C)CNC(=S)NC1CC2CCCC(C1)N2Cc1cccs1 (stereo not given) | 3 | 1 | -2 | i | -1
Cn1c(=O)c2c(ncn2CCOc2ccc(Br)cc2)n(C)c1=O | / | / | 12 | i | 0
CC(=O)Nc1cc(C(F)(F)F)ccc1Oc1cccc(Br)c1 | -7 | -2 | 1 | + | 2
COc1ccc(NC(=O)CN(C)C(=O)c2sc3cc(Cl)ccc3c2Cl)cc1 | / | / | -3 | i | 3
O=S(=O)(c1ccccc1)C1CON(Cc2ccccc2)C1c1ccccc1 (stereo not given) | 2 | -8 | 5 | i | 3
CN1C(N)=NC(=O)/C1=C/c1ccccc1F | 17 | -2 | -2 | i | 31*
Cc1nc2cc(Nc3ccncc3)ccc2s1 | 0 | 1 | 56* | i | 4
COc1ccc(-c2oc3cccnc3c2C#CC2(O)CCCCC2)cc1 | / | / | -1 | ? | 23*
CC(C)(C)NC(=O)CSC(=Nc1cccc(F)c1)NC#N | 1 | / | 9 | i | -1
CSc1ccc(C2NC(=O)c3c(sc4c3CCN(C)C4)N2)cc1 (stereo not given) | 64* | 110* | 0 | i | 112*
Cc1cccn2c(=O)c(/C=C(\C#N)C(=O)NC3CCS(=O)(=O)C3)c(N3CCC(C(N)=O)CC3)nc12 (stereo not given) | 63* | 134* | 1 | i | ?
COc1ccc(NC(=O)COc2coc(CN3CCN(c4ccccc4)CC3)cc2=O)cc1 | / | / | 8 | i | ?
CCOCCCNC(=S)NCCNc1nc2ccc(C)cc2cc1C#N | 111* | 81* | 5 | i | 31*
SMILES | Runt-SMMHC FRET | Runt-CBFb FRET | Platelet DG rel | Rce1 inhib | RanGTP-Impb inh
O=C(/C=C/Nc1ccc(F)cc1F)c1ccco1 | 3 | 0 | 53* | / | -1
Cc1oc2c(CN3CCCC3)c(O)ccc2c(=O)c1Oc1ccccc1Br | 6 | 2 | -9 | ? | -1
Cc1sc2ncnc(NCc3cccs3)c2c1C | 3 | -1 | -2 | i | 2
CNC(=O)C1=C(C)NC(=S)NC1c1cc2c(cc1OC)CCCC2 (stereo not given) | 2 | 3 | -9 | i | 0
O=C(Nc1cccnc1Oc1ccc(Cl)cc1)c1cccc2ccccc12 | 3 | 0 | -4 | + | 0
O=C(O)c1cc2[nH]c3c(c2cc1Cl)CCCC3 | / | / | -6 | i | -7
CC(=Nc1ccc(C)cc1C)c1sc2ccccc2c1O | -26 | -17 | 9 | i | 42*
CCOC(=O)c1cc2c(=O)[nH]ccc2nc1C(F)(F)F | 0 | -1 | 3 | i | 0
COc1ccc(CN(CC2CCCO2)S(=O)(=O)c2ccc(-n3cnnn3)c(OC)c2)cc1 (stereo not given) | 0 | -3 | -9 | i | 0
COC(=O)/C(C#N)=C/c1c(N2CCN(c3ccc(OC)cc3)CC2)nc2c(C)cccn2c1=O | / | / | -7 | i | 34*
CC(=O)c1cc2c(cc1NC(=O)Nc1cccc(Cl)c1)OCCO2 | 62* | 19 | 3 | i | ?
CN(Cc1ccsc1)C(=O)Cn1cc(Br)ccc1=O | / | / | 1 | i | 7
CCc1nnc(NC(=O)CSc2nnc(Cc3cccn3C)n2CCOC)s1 | 0 | / | 52* | i | 0
CCN(Cc1ccccc1)c1ccc(/C=C(\C#N)c2ccccn2)cc1 | -59 | -125 | 8 | i | 6
N#CC(C#N)=C1C=C2C=C(N3CCCCC3)CCC2CC1 (stereo not given) | 77* | -50 | / | / | /
CCOC(=O)CC(=O)CSc1nc2c(c(C)c1C#N)CCC2 | 13 | 11 | -10 | i | 24*
COc1ccc(OC)c(NC(=O)C2CCN(S(=O)(=O)c3cccs3)CC2)c1 | -2 | 0 | -9 | i | 1
N/C(=N\OC(=O)c1ccccc1Cl)c1ccccn1 | -2 | -1 | 56* | i | 0
CC(=O)N[C@@H](Cc1c[nH]c2ccccc12)C(=O)NCCc1ccc(S(N)(=O)=O)cc1 | / | / | 4 | i | 6
O=C1c2ccccc2C(=O)N1CCc1nc2ccccc2c(=O)n1CCCn1ccnc1 | -2 | 0 | 4 | i | 25*
COc1cccc(OC)c1OCC(O)CN1CCN(c2ccccc2)CC1 (stereo not given) | 0 | -2 | -3 | i | 3
COc1cc2c(cc1OC)C1(NCC2)C(=O)Nc2ccccc21 (stereo not given) | -7 | -4 | 1 | i | 0

From PubChem BioAssay
